Experiments:
Rattus norvegicus [1] = assay: Antiinflammatory activity in rat assessed as inhibition of carrageenan-induced paw edema compound administered orally 1 hr prior challenge relative to phenylbutazone; assay type: functional
Outline: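 Female rats, 80-90 g, given test agent in "Government diluting fluid" 1 h before carrageenan injection into one hind paw. Rats killed 4 h after dosing; both hind paws excised and weighed. Potency relative to phenylbutazone read from dose-response plots of percent weight increase of inflamed over noninflamed paw. Usually at least three doses, six rats per dose.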

Mus musculus = assay: Analgesic activity in mouse assessed as inhibition of phenylquinone-induced writhing administered orally 20 mins prior challenge relative to aspirin; assay type: functional
Outline: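 Male mice, 18-20 g, dosed orally in "Government diluting fluid" vehicle, then given phenylquinone intraperitoneally 20 min later. Writhing observed over the following 10 min. Eight to ten mice per dose. Potency relative to aspirin taken from dose-response plots.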

Rattus norvegicus [2] = assay: Antiinflammatory activity in rat assessed as inhibition of cotton pellet granuloma at 0.5 to 4 mg/kg/day, po administered for 7 days starting same day of challenge measured on day 7 relative to indomethacin; assay type: functional
Outline: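 Cotton pellet granuloma in rats, by a modification of Meier's method. Vehicle "Government diluting fluid".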

Rattus norvegicus [3] = assay: Antiinflammatory activity in rat arthritis model assessed as inhibition of Freund's adjuvant-induced swelling compound administered orally bid for 17 days starting on day 1 of challenge measured on day 18 relative to naproxen; assay type: functional
Canis familiaris = assay: Toxicity in dog assessed as emesis at 5 mg/kg, po administered as single dose; assay type: organism-based, Canis lupus familiaris; design: dose 5 mg/kg, route oral; conditions: in vivo
Outline: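 Dogs given one oral dose (5, 10 or 30 mg/kg). Animals watched for signs of gastrointestinal intolerance, including emesis.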

Rattus norvegicus [4] = species on record: Rattus norvegicus; assay: Toxicity in rat assessed as gastric irritation (erosion) in starved rats; conditions: in vivo

| SMILES | fold change (FC) (Rattus norvegicus [1]) | fold change (FC) (Mus musculus) | fold change (FC) (Rattus norvegicus [2]) | fold change (FC) (Rattus norvegicus [3]) | Activity (Canis familiaris) | ED50 (Rattus norvegicus [4]) [mg/kg] |
| --- | --- | --- | --- | --- | --- | --- |
| O=C(O)Cc1ccc2c(c1)CCc1ccccc1[S+]2[O-] (racemic) | <=0.2 | 0.8 | – | – | – | – |
| O=C(O)Cc1ccc2c(c1)SCc1ccccc1C2=O [TIOPINAC] | 40 | 14 | 0.8 | 10 | Non-toxic | – |
| CC(C(=O)O)c1ccc2c(c1)SCc1ccccc1C2=O (racemic) | 115 | 20 | 2 | 70 | Toxic | 2 |
| O=C(O)Cc1ccc2c(c1)C=Cc1ccccc1O2 | <0.4 | 0.3 | – | – | – | – |
| C1CCC(NC2CCCCC2)CC1.CC(C(=O)O)c1ccc2c(c1)CSc1ccccc1C2=O (stereo not given) | 2 | 2.5 | – | – | – | – |
| C1CCC(NC2CCCCC2)CC1.CC(C(=O)O)c1ccc2c(c1)CCc1ccccc1S2 (racemic) | 3 | 5 | – | – | – | – |
| O=C(O)Cc1ccc2c(c1)C=Cc1ccccc1S2 | 2 | <1 | – | – | – | – |
| O=C(O)Cc1ccc2c(c1)S(=O)(=O)Cc1ccccc1C2=O | <0.2 | 0.2 | – | – | – | – |
| O=C(O)Cc1ccc2c(c1)Sc1ccccc1CC2 | 0.2 | 2 | – | – | – | – |
| O=C(O)Cc1ccc2c(c1)Sc1ccccc1C=C2 | <0.2 | <1 | – | – | – | – |
| O=C(O)Cc1ccc2c(c1)CC(=O)c1ccccc1S2 | 0.4 | 1 | – | – | – | – |
| C1CCC(NC2CCCCC2)CC1.CCC(C(=O)O)c1ccc2c(c1)SCc1ccccc1C2=O (stereo not given) | 20 | 4 | – | – | – | – |
| O=C(O)Cc1ccc2c(c1)C=Cc1ccccc1S2(=O)=O | 0.4 | 0.4 | – | – | – | – |
| CC(C(=O)O)c1ccc2c(c1)SCc1sccc1C2=O (racemic) | 13 | 20 | – | – | – | – |
| O=C(O)Cc1ccc2c(c1)[S+]([O-])Cc1ccccc1C2=O (racemic) | 0.5 | <=0.5 | – | – | – | – |
| O=C(O)Cc1ccc2c(c1)SCc1sccc1C2=O | 4 | 4 | – | – | – | – |
| O=C(O)Cc1ccc2c(c1)SCc1ccccc1C2 | 2 | 1 | – | – | – | – |
| O=C(O)Cc1ccc2c(c1)CC(=O)c1ccccc1O2 | <0.6 | <0.2 | – | – | – | – |
| O=C(O)Cc1cccc2c1SCc1ccccc1C2=O | <0.4 | – | – | – | – | – |
| O=C(O)Cc1ccc2c(c1)CCc1ccccc1S2 | 7 | 3 | 0.07 | 0.5 | – | – |
| O=C(O)Cc1ccc2c(c1)SCc1ccccc1C2O (racemic) | <1 | <0.3 | – | – | – | – |
| O=C(O)Cc1ccc2c(c1)CCc1ccccc1S2(=O)=O | 0.4 | 1 | – | – | – | – |
| O=C(O)Cc1ccc2c(c1)Sc1ccccc1C(=O)C2 | 0.4 | 1 | – | – | – | – |
| O=C(O)Cc1ccc2c(c1)CSc1ccccc1C2=O | 1 | 1 | – | – | – | – |
| O=C(O)Cc1ccc2c(c1)CCc1ccccc1O2 | 0.4 | 1 | – | – | – | – |
| O=C(O)Cc1ccc2c(c1)C(=O)c1ccccc1CS2 | 0.3 | 1.5 | – | – | – | – |

— ChEMBL document CHEMBL3244028, “Synthesis and antiinflammatory activity of 6,11-dihydro-11-oxodibenzo[b,e]thiepinalkanoic acids and related compounds” (J Med Chem, 1978)
